UHRF1 binding: human UHRF1 methylated DNA binding inhibitors; UHRF1 binding to methylated oligo, TR-FRET; inhibition, % at 4.4 µM; 0.75% of 370,000 active; AID 687016; in the data active means inhibition above about 21%;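 further: UHRF1 SRA domain binding a hemimethylated CpG hairpin DNA probe; 0% = median of test compound wells and 100% = reference inhibitor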
TCR-CD3 inh: blocks the human TCR-CD3 interaction. TAMRA-labeled TCR probe fluorescence, biochemical. inhibition, % at 9.4 µM. 0.37% of 360,000 active. AID 651800; in the data active means inhibition above about 19%;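 further: recombinant mutant TCR 2C K166C tagged with TAMRA read by polarization; 0% = receptor in buffer alone and 100% = receptor with positive control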
LEDGF integ inh: blocks HIV-1 LEDGF/p75-dependent DNA integration | TR-FRET IN-LEDGF/p75 DNA integration, Eu/Cy5 | AID 743269 | 0.64% of 370,000 active | inhibition, % at 3.7 µM;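 active means inhibition above the screen-wide mean plus 3 SD, cut at about 13% in these data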;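 further: signal is the Cy5 over europium emission ratio at 671 and 618 nm; 0% = plate median of compound wells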
ARFGAP1 inhibitor: inhibits rat ARF GTPase activating protein 1; Arfgap1-stimulated ARF1 GTP hydrolysis, GDP FP detection; Q62848; inhibition, % at 16.5 µM; 0.26% of 360,000 active;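 active means inhibition above a per-plate limit, mean inhibition of low control wells plus 3 SD, cut at about 25% in these data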;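 further: 0% = DMSO wells with enzyme and 100% = wells lacking Arfgap1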
Target sequence (Q62848 1-136 limits assumed): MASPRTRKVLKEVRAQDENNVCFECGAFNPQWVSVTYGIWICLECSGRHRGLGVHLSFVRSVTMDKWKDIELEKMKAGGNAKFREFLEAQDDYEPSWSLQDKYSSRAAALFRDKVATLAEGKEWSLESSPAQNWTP
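Material – truncated rat Arfgap1 GAP domain · Buffer or medium – HEPES-based buffer, pH 7.5 · Reagent – human ARF1(Δ1-17)-GTP substrate · Dosing – 16.5 µM single point, 1.26% DMSO · Schedule – GTP hydrolysis reaction 2 h at 25 °C · Technique – GDP detection by fluorescence polarization · Benchmarks – No-Arfgap1 wells (100%) versus DMSO full-reaction wells (0%) · Repeats – single replicate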
MBD2 DNA inh: inhibitors of human MBD2 binding to methylated oligonucleotide. TR-FRET. inhibition, % at 4.4 µM. 0.31% of 370,000 active; in the data active means inhibition above about 13%
ASAP1 inh: inhibitors of human ASAP1 ArfGAP activity | inhibition, % at 16.5 µM | AID 624377 | 0.19% of 360,000 active | ASAP1-stimulated ARF1 GTP hydrolysis, GDP FP detection; in the data active means inhibition above about 25%;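 further: 0% = vehicle with enzyme and substrate and 100% = no enzyme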
Target sequence (Q9ULH1 325-724 limits assumed): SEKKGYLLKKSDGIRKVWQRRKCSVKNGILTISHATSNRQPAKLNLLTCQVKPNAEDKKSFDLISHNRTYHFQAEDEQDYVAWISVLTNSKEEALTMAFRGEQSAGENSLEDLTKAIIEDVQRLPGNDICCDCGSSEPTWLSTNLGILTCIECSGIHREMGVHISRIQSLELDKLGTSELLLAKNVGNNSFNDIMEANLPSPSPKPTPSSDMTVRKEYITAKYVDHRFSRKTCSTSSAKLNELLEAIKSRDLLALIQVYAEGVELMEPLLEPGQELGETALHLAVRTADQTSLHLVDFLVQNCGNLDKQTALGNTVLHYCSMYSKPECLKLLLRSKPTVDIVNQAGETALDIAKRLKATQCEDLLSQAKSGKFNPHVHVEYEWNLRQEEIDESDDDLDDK
UHRF1 DNA bind: inhibits human UHRF1 binding to methylated oligonucleotide, MBD2 counter-screen; 25% of 1,000 active; TR-FRET; inhibition, % at 4.4 µM; shares compounds with MBD2 DNA inh; in the data active means inhibition above about 21%;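 further: UHRF1 SRA domain binding a labeled hemimethylated CpG hairpin DNA; 0% = vehicle only and 100% = reference inhibitor with vehicle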
MBD2 DBD conf: MBD2-DBD methyl-DNA binding inhibition, TR-FRET confirmation; shares compounds with MBD2 DNA inh; TR-FRET MBD2-DBD binding to methylated oligonucleotide; inhibition, % at 4.4 µM; 26% of 1,000 active
IN multimer up: activates HIV-1 integrase multimerization in LEDGF counter-screen; shares compounds with LEDGF integ inh; TR-FRET HIV-1 integrase multimerization, biochemical; activation, % at 7.7 µM; 17% of 2,000 active; AID 1053131; in the data active means activation above about 8.9%
TRFRET interf: optically interferes with TR-FRET readout in LEDGF counter-screen; shares compounds with LEDGF integ inh; TR-FRET optical interference counterscreen, HIV-1 IN multimerization; inhibition, % at 7.7 µM; 2,000 tested, under 10 active; AID 1053135;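 active means inhibition above the mean over all tested compounds plus 3 SD, which no compound reached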;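 further: 0% = integrase with antibodies and DMSO and 100% = antibodies without integrase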
LEDGF integ conf: confirmation of HIV-1 LEDGF/p75-dependent integration inhibitors; shares compounds with LEDGF integ inh; TR-FRET LEDGF/p75-dependent HIV-1 integration, biochemical; inhibition, % at 3.7 µM; 36% of 2,000 active; AID 1053136
Starred values were filed as active, the others as inactive. A selection: hits, their analogues and other compounds. The true share with any hit is near 2%. Unless noted, no stated cut-off is given here; in the data, active means inhibition above about 14%; inactive means the rest.

Screening COc1ccc(/C=C/S(=O)(=O)NCCc2ccccc2)c(CNC(=O)OC(C)(C)C)c1 returned UHRF1 binding -3, LEDGF integ inh -2 and MBD2 DNA inh -8.
Screening O=C(O)c1ccc(-n2cccc2/C=C2/NC(=O)N(c3ccccc3)C2=O)cc1 returned UHRF1 binding 77*, TCR-CD3 inh 24*, LEDGF integ inh 22*, ARFGAP1 inhibitor 0, MBD2 DNA inh 37*, ASAP1 inh -7, UHRF1 DNA bind 72*, MBD2 DBD conf 44*, IN multimer up 14*, TRFRET interf -72 and LEDGF integ conf 31*.
CCN(CC)c1ccc(NC(=O)CCS(=O)(=O)c2ccc(Br)cc2)c(C)c1 was read as UHRF1 binding 54*, TCR-CD3 inh -8, LEDGF integ inh 17*, ARFGAP1 inhibitor 0, MBD2 DNA inh 25*, ASAP1 inh -5, UHRF1 DNA bind 63*, MBD2 DBD conf 30*, IN multimer up 35*, TRFRET interf -128 and LEDGF integ conf 12.
For O=C1Cc2cccc(=O)c(O)c2C(=O)O1 the results were UHRF1 binding 28*, TCR-CD3 inh 10, LEDGF integ inh 20*, ARFGAP1 inhibitor -3, MBD2 DNA inh 13*, ASAP1 inh 3, UHRF1 DNA bind 28*, MBD2 DBD conf 11, IN multimer up 6, TRFRET interf -31 and LEDGF integ conf 26*.
Screening O=S(=O)(Nc1nc(-c2ccco2)c(-c2ccco2)s1)c1ccc(F)cc1F returned UHRF1 binding 59*, TCR-CD3 inh 11, LEDGF integ inh 35*, ARFGAP1 inhibitor -14, MBD2 DNA inh 23*, ASAP1 inh -7, UHRF1 DNA bind 11, MBD2 DBD conf 4, IN multimer up 1, TRFRET interf -5 and LEDGF integ conf 10.
`Cc1cccc(/C=C2/Sc3ccc(C(=O)NCCCN4CCOCC4)cc3NC2=O)c1` gave UHRF1 binding -1, TCR-CD3 inh 12, LEDGF integ inh -3, ARFGAP1 inhibitor 11, MBD2 DNA inh 4 and ASAP1 inh 6.
`O=c1ccc2cc(O)c(O)cc2o1` gave UHRF1 binding 94*, TCR-CD3 inh 15, LEDGF integ inh 94*, ARFGAP1 inhibitor -12, MBD2 DNA inh 71*, ASAP1 inh 7, UHRF1 DNA bind 5, MBD2 DBD conf 4, IN multimer up 7, TRFRET interf -36 and LEDGF integ conf 6.
Screening O=C(O)c1ccc(-n2cccc2/C=C2/NC(=O)N(c3cccc(Cl)c3)C2=O)cc1 returned UHRF1 binding 81*, TCR-CD3 inh 12, LEDGF integ inh 33*, ARFGAP1 inhibitor 7, MBD2 DNA inh 39*, ASAP1 inh -12, UHRF1 DNA bind 78*, MBD2 DBD conf 49*, IN multimer up 13*, TRFRET interf -63 and LEDGF integ conf 31*.
For Nc1[nH]c(C(=O)c2ccccc2)c(-c2ccc(Br)cc2)c1C(=O)c1ccccc1 the results were UHRF1 binding -3, TCR-CD3 inh 7, LEDGF integ inh 6, ARFGAP1 inhibitor -1, MBD2 DNA inh -1 and ASAP1 inh 1.
`COc1cc2ccccc2nn1` gave UHRF1 binding -1, TCR-CD3 inh -11, LEDGF integ inh 1, ARFGAP1 inhibitor 18, MBD2 DNA inh -1 and ASAP1 inh -5.
For C=C(C)C(=O)Nc1cccc(C2=NOC3(C2)C[C@@H](C(N)=O)N(C(=O)/C=C/C=C/C)C3)c1 (stereo not given in full) the results were UHRF1 binding 79*, TCR-CD3 inh 5, LEDGF integ inh 18*, ARFGAP1 inhibitor 3, MBD2 DNA inh 47*, ASAP1 inh -2, UHRF1 DNA bind 88*, MBD2 DBD conf 60*, IN multimer up 41*, TRFRET interf -205 and LEDGF integ conf 19*.
Cn1c(=O)c2cc(NC(=O)NCc3ccccc3)ccc2n1C/C=C/c1ccccc1 was read as UHRF1 binding 0, TCR-CD3 inh -6, LEDGF integ inh 1, ARFGAP1 inhibitor -3, MBD2 DNA inh -1 and ASAP1 inh 16.
For COc1ccc(C(=O)NCC2CCN(C(=O)C(=O)c3cccs3)CC2)cc1 the results were UHRF1 binding 12, TCR-CD3 inh -5, LEDGF integ inh -4, ARFGAP1 inhibitor 7, MBD2 DNA inh 5 and ASAP1 inh 2.
CCc1ccccc1NC(=O)CCS(=O)(=O)c1ccc(OC)cc1 was read as UHRF1 binding 75*, TCR-CD3 inh 4, LEDGF integ inh 16*, ARFGAP1 inhibitor 0, MBD2 DNA inh 40*, ASAP1 inh 0, UHRF1 DNA bind 13, MBD2 DBD conf 4, IN multimer up 3, TRFRET interf -11 and LEDGF integ conf -1.
Screening CC(C)(CS(=O)(=O)[O-])NC(=O)CC[N+](C)(C)CCO returned UHRF1 binding 92*, TCR-CD3 inh -5, LEDGF integ inh 39*, ARFGAP1 inhibitor 12, MBD2 DNA inh 54*, ASAP1 inh 12, UHRF1 DNA bind 95*, MBD2 DBD conf 85*, IN multimer up 122*, TRFRET interf inactive and LEDGF integ conf 38*.
For COc1cccc(C(c2c(C)[nH]n(-c3ccccc3)c2=O)c2c(C)[nH]n(-c3ccccc3)c2=O)c1OC the results were UHRF1 binding 18, TCR-CD3 inh 6, LEDGF integ inh 21*, ARFGAP1 inhibitor 11, MBD2 DNA inh 17*, ASAP1 inh -8, UHRF1 DNA bind 2, MBD2 DBD conf 1, IN multimer up 3, TRFRET interf -10 and LEDGF integ conf -2.
Screening CC(C)C1Nc2ccc(C(=O)O)cc2C2C=CCC21 (stereo not given) returned UHRF1 binding 30*, TCR-CD3 inh 0, LEDGF integ inh 17*, ARFGAP1 inhibitor 1, MBD2 DNA inh 14*, ASAP1 inh -12, UHRF1 DNA bind 14, MBD2 DBD conf 1, IN multimer up 5, TRFRET interf -27 and LEDGF integ conf 24*.
